Source: ChEMBL document CHEMBL4184147, “Polyphenolic Phytochemicals in Cancer Prevention and Therapy: Bioavailability versus Bioefficacy” (J Med Chem, 2017)

Tests used:
[1] = Displacement of [3H]resveratrol from Sprague-Dawley rat brain plasma membranes after 1 hr by beta counting method; format: cell membranes
[2] = Cytotoxicity against human MML1 cells assessed as decrease in cell viability after 48 hrs by MTT assay; format: functional, cell-based
[3] = test system: U-87 MG; test: Cytotoxicity against human U87 cells assessed as cell viability at 18 uM after 48 hrs by MTT assay; format: functional, U-87MG ATCC; conditions: read-out: Activity
[4] = Tmax in mouse at 10 mg/kg, iv by LC-MS/MS method; format: ADME, organism-based; conditions: in vivo
How it was run: (§1)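 For IV dosing, compound dissolved in DMSO:ethanol (2:1), total volume no more than 30 μL. For oral dosing, compound given in a self-microemulsifying delivery system (60% surfactant, emulsifier OP:Cremophor EL 1:1; 30% PEG 400; 10% ethyl oleate), total volume no more than 100 μL. Plasma levels measured by previously described methods.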

[5] = test system: T47D; test: Cytotoxicity against human T47D cells assessed as cell viability at 18 uM after 48 hrs by MTT assay; format: functional; conditions: read-out: Activity
[6] = test system: COLO 201; test: Cytotoxicity against human COLO201 cells assessed as decrease in cell viability after 48 hrs by trypan blue exclusion and LDH release; conditions: COLO 201, 48 h
[7] = test system: MDA-MB-231; test: Cytotoxicity against human MDA-MB-231 cells assessed as decrease in cell viability after 48 hrs by trypan blue exclusion and LDH release; conditions: MDA-MB-231, 48 h
[8] = test system: PANC-1; test: Cytotoxicity against human PANC1 cells assessed as cell viability at 18 uM after 48 hrs by MTT assay; format: functional; conditions: PANC-1, 48 h, read-out: Activity
[9] = test system: BXPC-3; test: Cytotoxicity against human BxPC3 cells assessed as decrease in cell viability after 48 hrs by MTT assay; format: functional, cell-based; conditions: BXPC-3, 48 h
[10] = Plasma concentration in mouse at 100 mg/kg, po at 60 mins by LC-MS/MS method; format: ADME, organism-based; how it was run: as §1
[11] = test system: Lipid bilayer; test: Induction of DOPC/n-decane bilayer property changes assessed as concentration required to double gramicidin-induced quencher influx rate by […]
[12] = test system: PANC-1; test: Cytotoxicity against human PANC1 cells assessed as decrease in cell viability after 48 hrs by MTT assay; format: functional, cell-based; conditions: PANC-1, 48 h
[13] = Cytotoxicity against human MML1 cells assessed as cell viability at 18 uM after 48 hrs by MTT assay; format: functional; conditions: read-out: Activity
[14] = test system: SK-MEL-2; test: Cytotoxicity against human SK-MEL-2 cells assessed as decrease in cell viability after 48 hrs by MTT assay; format: functional, cell-based; conditions: SK-MEL-2, 48 h
[15] = Cmax in mouse at 100 mg/kg, po by HPLC method; format: ADME, organism-based; parameters: dose 100 mg/kg, route oral; conditions: in vivo
How it was run: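 For oral dosing, polyphenol was dissolved in a self-microemulsifying delivery system: 60% surfactant (emulsifier OP:Cremophor EL 1:1), 30% cosurfactant (PEG 400) and 10% oil (ethyl oleate). Total volume given was never above 100 μL. Plasma levels were quantified by previously described methods.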

[16] = test system: MDA-MB-231; test: Cytotoxicity against human MDA-MB-231 cells assessed as cell viability at 18 uM after 48 hrs by MTT assay; format: functional; conditions: MDA-MB-231, 48 h, read-out: Activity
[17] = test system: SK-MEL-2; test: Cytotoxicity against human SK-MEL-2 cells assessed as cell viability at 18 uM after 48 hrs by MTT assay; format: functional; conditions: SK-MEL-2, 48 h, read-out: Activity
[18] = Tmax in mouse at 100 mg/kg, po by HPLC method; format: ADME, organism-based; conditions: in vivo
How it was run: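 Given orally in a self-microemulsifying delivery system (60% surfactant, emulsifier OP:Cremophor EL 1:1; 30% PEG 400 cosurfactant; 10% ethyl oleate oil), total volume no more than 100 μL. Plasma levels measured by previously described methods.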

[19] = test system: COLO 201; test: Cytotoxicity against human COLO201 cells assessed as cell viability at 18 uM after 48 hrs by MTT assay; format: functional; conditions: COLO 201, 48 h, read-out: Activity
[20] = Cmax in mouse at 10 mg/kg, iv by LC-MS/MS method; format: ADME, organism-based; parameters: dose 10 mg/kg, route intravenous; conditions: in vivo
How it was run: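 Mouse iv dosing used polyphenol dissolved in DMSO:ethanol (2:1), with total injected volume never above 30 μL. Plasma levels were measured by previously described methods.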

[21] = test system: NCI-H460; test: Cytotoxicity against human NCI-H460 cells assessed as cell viability at 18 uM after 48 hrs by MTT assay; format: functional; conditions: NCI-H460, 48 h, read-out: Activity
[22] = test system: HT-29; test: Cytotoxicity against human HT-29 cells assessed as decrease in cell viability after 48 hrs by trypan blue exclusion and LDH release; conditions: HT-29, 48 h
[23] = test system: A549; test: Cytotoxicity against human A549 cells assessed as cell viability at 18 uM after 48 hrs by MTT assay; format: functional; conditions: A549, 48 h, read-out: Activity
[24] = test system: LN-229; test: Cytotoxicity against human LN229 cells assessed as cell viability at 18 uM after 48 hrs by MTT assay; format: functional; conditions: LN-229, 48 h, read-out: Activity
[25] = test system: A549; test: Cytotoxicity against human A549 cells assessed as decrease in cell viability after 48 hrs by trypan blue exclusion and LDH release; conditions: A549, 48 h
[26] = Plasma concentration in mouse at 10 mg/kg, iv at 60 mins by LC-MS/MS method; format: ADME, organism-based; how it was run: as §1
[27] = test system: T47D; test: Cytotoxicity against human T47D cells assessed as decrease in cell viability after 48 hrs by trypan blue exclusion and LDH release
[28] = test system: NCI-H460; test: Cytotoxicity against human NCI-H460 cells assessed as decrease in cell viability after 48 hrs by MTT assay; format: functional, cell-based; conditions: NCI-H460, 48 h
[29] = test system: U-87 MG; test: Cytotoxicity against human U87 cells assessed as decrease in cell viability after 48 hrs by trypan blue exclusion and LDH release
[30] = test system: LN-229; test: Cytotoxicity against human LN229 cells assessed as decrease in cell viability after 48 hrs by trypan blue exclusion and LDH release; conditions: LN-229, 48 h
[31] = test system: BXPC-3; test: Cytotoxicity against human BxPC3 cells assessed as cell viability at 18 uM after 48 hrs by MTT assay; format: functional; conditions: BXPC-3, 48 h, read-out: Activity
[32] = test system: HT-29; test: Cytotoxicity against human HT-29 cells assessed as cell viability at 18 uM after 48 hrs by MTT assay; format: functional; conditions: HT-29, 48 h, read-out: Activity

## O=C(O[C@@H]1Cc2c(O)cc(O)cc2O[C@@H]1c1ccc(O)c(O)c1)c1cc(O)c(O)c(O)c1 [EPICATECHIN GALLATE]
[1]
  Ki: 0.025 to 0.045 µM

## O=c1c(-c2ccc(O)cc2)coc2cc(O)cc(O)c12 [GENISTEIN]
[2]
  IC50: 42 µM
[3]
  viability at 18 µM: 98%
[4]
  Tmax: 5 min
[5]
  viability at 18 µM: 93%
[6]
  IC50: 73 µM
[7]
  IC50: 43 µM
[8]
  viability at 18 µM: 99%
[9]
  IC50: 79 µM
[10]
  concentration at 1 h: < 1 µM
[11]
  Activity: 26.7 µM
[12]
  IC50: 87 µM
[13]
  viability at 18 µM: 104%
[14]
  IC50: 36 µM
[15]
  Cmax: 17 µM
[16]
  viability at 18 µM: 91%
[17]
  viability at 18 µM: 105%
[18]
  Tmax: 10 min
[19]
  viability at 18 µM: 100%
[20]
  Cmax: 35 µM
[21]
  viability at 18 µM: 102%
[22]
  IC50: 50 µM
[23]
  viability at 18 µM: 107%
[24]
  viability at 18 µM: 100%
[25]
  IC50: 64 µM
[26]
  concentration at 1 h: < 1 µM
[27]
  IC50: 48 µM
[28]
  IC50: 47 µM
[29]
  IC50: 55 µM
[30]
  IC50: 44 µM
[31]
  viability at 18 µM: 96%
[32]
  viability at 18 µM: 104%
